Only some compounds are listed: those with a hit (about 7.2% of all), similar ones and a draw of the others.
M1 antag – blocks the rat M1 muscarinic receptor response to acetylcholine | hit rate 3.4% among 64,000 | CHO-M1 cells, Fluo-4 calcium, ACh EC80 antagonist mode; stronger effect = lower value | B-score at 10 µM | P08482;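 active means calcium fluorescence response, raw or row-and-column corrected B-score, differing from the plate sample mean either way at a set confidence level, mostly lower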
BAP1 block – human BAP1 deubiquitinase inhibition. Q92560. recombinant BAP1, Ub-AMC hydrolysis fluorescence kinetic; stronger effect = lower value. calls only at 20 µM. hit rate 0.48% among 72,000. AID 436;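 active means activity remaining at or below 50% of control, provided the compound also passes the data quality filters; inactive means the rest, including low values that fail the filters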;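 further: 100% = DMSO wells rate and 0% = substrate alone blank rate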
M1 ag – agonists of M1 muscarinic receptor; hit rate 3% among 64,000; B-score at 10 µM; CHO-M1 cells, Fluo-4 calcium fluorescence, agonist mode; stronger effect = higher value;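 active means fluorescence rise, raw or as B-score row- and column-corrected plate score, outside the 99.7% band of its plate's samples, either direction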
D1 allo mod – allosterically modulates the human D1 dopamine receptor | P21728 | HEK293 D1, CRE-luciferase, dopamine EC30 potentiation; actives deviate in either direction | B-score at 10 µM | hit rate 5.9% among 58,000;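 active means luminescence count or its row- and column-corrected plate score outside the 99.7% band of the plate's sample wells, on either side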
Target sequence (P21728 whole entry, looked up): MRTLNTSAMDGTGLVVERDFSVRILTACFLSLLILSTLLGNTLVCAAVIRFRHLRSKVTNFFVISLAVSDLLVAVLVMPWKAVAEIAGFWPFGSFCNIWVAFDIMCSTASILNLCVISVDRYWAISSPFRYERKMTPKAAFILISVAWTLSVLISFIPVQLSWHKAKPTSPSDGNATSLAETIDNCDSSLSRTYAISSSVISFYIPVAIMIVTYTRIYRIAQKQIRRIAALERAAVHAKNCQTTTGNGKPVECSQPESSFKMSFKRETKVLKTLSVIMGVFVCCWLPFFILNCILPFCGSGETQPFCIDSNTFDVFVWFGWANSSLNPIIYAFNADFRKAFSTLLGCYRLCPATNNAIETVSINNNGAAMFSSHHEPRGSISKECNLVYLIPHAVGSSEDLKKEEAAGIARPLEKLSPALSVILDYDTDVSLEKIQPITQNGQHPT
HEK293 NFkB inh – inhibitors of the PMA/ionomycin-induced NF-kB reporter in HEK293 cells. HEK-293 NF-kB luciferase reporter, luminescence. inhibition, % at 3 µM. hit rate 0.21% among 62,000. AID 465;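 active means inhibition above the mean of all tested compounds plus 3 SD, cut at about 40% in these data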;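 further: 0% = stimulated DMSO wells and 100% = 10 µM reference inhibitor 5653914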
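Timing: 1 h pretreatment, 16 h stimulation, 37 °C; system: HEK-293 cells with stable firefly luciferase reporter driven by four HIV NF-kB elements; doses: 3 µM once, 0.30% DMSO; measured by: luciferase luminescence; control set: DMSO and 10 µM reference inhibitor; repeats: single test; reagent: PMA plus ionomycin mix as NF-kB-activating stimulus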
hDAT+cocaine – changed human dopamine transporter uptake under cocaine IC80; B-score at 10 µM; LLC-PK1 hDAT cells, [14C]-dopamine uptake with cocaine IC80; actives deviate in either direction; hit rate 1.3% among 110,000;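 active means Z score or B-score, a plate-position-corrected score, falls beyond the plate's 99.7% confidence bounds, in either direction; inactive means both scores lie inside the 99.7% bounds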;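 further: scored against the spread of the other compound wells on the same plate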
Starred values were filed as active, the others as inactive; i = inactive; / = no result shown.

SMILES | M1 antag | BAP1 block | M1 ag | D1 allo mod | HEK293 NFkB inh | hDAT+cocaine
OCc1cn(-c2ccccc2)nc1-c1ccc(-c2nn(-c3ccccc3)cc2CO)cc1 | -0.137 | / | -0.921 | -1.04 | 9.9 | 0.057
Cc1cc(N2CCCC2=O)cc(C)c1S(=O)(=O)NCCOc1ccc(C(C)(C)C)cc1 | / | / | / | / | / | -2.77*
COc1cccc(C2/C(=C(\O)c3ccccc3)C(=O)C(=O)N2c2ccccc2)c1 (stereo not given) | / | i | / | / | / | /
CCN1CC=C2C(C1)C(c1ccc(Cl)s1)C(C#N)=C(N)C2(C#N)C#N (stereo not given) | 0.506 | i | 261* | -1.08 | -5.7 | /
Cn1c(SCC(=O)NCc2ccco2)nnc1-c1cccs1 | 2.25* | i | 0.0242 | 0.0643 | 15.9 | -0.063
Nc1ccc(Nc2ccccc2)c(Cl)c1 | 0.74 | i | 0.0546 | -0.577 | 4.2 | -1.15
N#Cc1c(N=Cc2cccc3ccccc23)sc2c1CCCC2 | / | i | / | / | / | /
O=c1[nH]cnc2scc(-c3ccccc3)c12 | / | / | / | / | / | -0.357
CC(C)OC(=O)CC(=O)c1sc2nc3c(cc2c1N)CN(C)CC3 | 0.0553 | i | 7.33* | -0.314 | 13.2 | -0.631
CCn1cc(C(=O)Nc2ccc(NC(=O)c3ccco3)cc2)c(=O)c2ccc(C)nc21 | 0.355 | i | -0.601 | 1.51 | 25.8 | /
O=C(c1cc(-c2cccc(O)c2)on1)N1CCCCC1 | -0.861 | i | 0.232 | -4.79* | 1.0 | 1.19
Cc1ccc(-c2cnc(NC(=O)CCC(=O)N3CCCCC3)n2C)cc1 | 0.166 | i | 0.194 | -0.0195 | 65.0* | 0.542
CCOc1ccccc1NC(=O)c1c(NC(=O)CNCc2ccco2)sc2c1CCC2 | -8.13* | i | -0.594 | 0.255 | 0.0 | /
COc1cccc(C(=O)Nc2ccc(Cl)c([N+](=O)[O-])c2)c1 | / | i | / | / | / | /
C(=C\c1ccccc1)/CN1CCN(Cc2ccc3c(c2)OCCO3)CC1 | -2.5 | i | 0.37 | 0.211 | 8.7 | -0.774
CC1(C)CC(=O)C2=C(C1)Nc1cc(C(=O)c3ccccc3)ccc1NC2c1ccc(Cl)cc1 (stereo not given) | / | i | / | / | / | /
COC(=O)c1c(NC(=O)CN2CCN(C(=O)c3ccco3)CC2)c2cc(C)ccc2n1C | 0.553 | i | 1.09 | -2.8* | 16.2 | 0.148
CCOCCOC(=O)C1=C(C)N(C)C(=O)NC1c1ccc(Cl)cc1 (stereo not given) | / | i | / | / | / | /
COc1ccc(C(O)(C(=O)NNc2ccc(C)cc2)c2cccs2)cc1 (stereo not given) | / | / | / | / | / | -7.86*
Cc1cc2nc(CCN(C(=S)NCC(C)C)C3CCCC3)[nH]c2cc1C | / | / | / | / | / | 2.66*
CCOc1cc(-c2nc3ccccn3c2N=Cc2cc([N+](=O)[O-])ccc2Cl)ccc1O | / | i | / | / | / | /
CCOc1ccccc1NC(=O)Cn1nnc(C(=O)NCc2ccco2)c1N | 0.371 | i | -1.54 | 0.00411 | 41.9* | -2
CCOC(=O)c1c(NC(=O)c2ccccc2)sc2c(O)c(CN(CC)CC)ccc12 | / | / | / | / | / | 2.41*
Oc1ccc(Br)cc1/C=N/N1CCN(Cc2ccccc2)CC1 | / | / | / | / | / | 2.45*
CCOC(=O)c1ccc(NC(=O)COc2cc(C)c(Cl)c(C)c2)cc1 | / | i | / | / | / | /
SMILES | M1 antag | BAP1 block | M1 ag | D1 allo mod | HEK293 NFkB inh | hDAT+cocaine
C=C(C)c1cccc(C(C)(C)NC(=O)N2CCN(CC(N)=O)CC2)c1 | 0.409 | / | -1.25 | -0.578 | 9.6 | 0.949*
Cc1ccc(C2CC(=O)CC(c3ccccc3)S2)cc1 (stereo not given) | / | i | / | / | / | /
O=c1nc2n(c3cc(Cl)ccc13)Cc1ccccc1-2 | / | i | / | / | / | /
CCN(CC(=O)NCc1cccs1)S(=O)(=O)c1cccc(C(C)=O)c1 | 0.823 | i | 0.00776 | 0.0142 | 9.5 | -7.46*
CCOC(=O)CNC(=O)CSc1nnc(-c2ccco2)n1Cc1ccco1 | -0.0836 | / | 0.242 | -0.059 | 17.6 | 0.186
O=C(CSc1n[nH]c(-c2ccccc2)n1)c1ccccc1 | 0.439 | i | -0.495 | 1.35 | 5.2 | -0.133
CCOC(=O)C(O)(CC(=O)c1ccc(OC)cc1)C(F)(F)F (stereo not given) | / | / | / | / | / | -8.8*
COc1cccc(NC2=NC3(CCCCC3)N=C(N)N2)c1 | -0.29 | i | -0.14 | -2.73* | -5.7 | 0.185
CCOC(=O)c1c(NC(=O)C2CCCCC2)sc(C(=O)Nc2ccccc2F)c1C | / | i | / | / | / | /
COc1ccc(NC(=O)c2cc(-c3ccc(Br)cc3)nc3ccccc23)cc1 | / | i | / | / | / | /
CCOC(=O)c1cnc(-n2nc(C)cc2C)nc1NCc1ccc2c(c1)OCO2 | -0.674 | i | -0.874 | 0.585 | 15.0 | -6.99*
N#Cc1ccccc1N=C1CCCN1Cc1ccccc1 | 0.995 | i | 0.016 | -0.258 | 23.0 | -1.22
COc1ccccc1NC(=O)CN1CCN(CC(=O)Nc2ccc3c(c2)OCO3)CC1 | 0.266 | i | -0.437 | 0.192 | 17.8 | -4.29*
O=P(O)(O)CCP(=O)(c1ccccc1)c1ccccc1 | 0.927 | i | -0.514 | / | 14.3 | -2.49*
CC(C)C(C)(O)C#CCN1CCOCC1 (stereo not given) | / | i | / | / | / | /
O=S(=O)(c1ccc2c(c1)OCCCO2)N1CCNCC1 | -0.421 | i | -1.53 | 0.00412 | 6.6 | 0.225
CCCOC(=O)c1ccc(-c2n[nH]c(=O)c3ccccc23)cc1 | / | i | / | / | / | /
O=C(CSc1nc2sc3c(c2c(=O)n1-c1ccccc1)CCCC3)NCc1ccco1 | -0.654 | i | -0.25 | 0.713 | -7.1 | /
CCCC[C@@H]1CCCO[C@@](C(=O)NCc2ccccn2)(C(F)(F)F)C1 | / | / | / | / | / | 3.08*
CC(C)c1ccc(NC(=O)c2csnn2)cc1 | 0.00531 | i | 0.828 | -4.45* | -19.6 | 0.635
CCCN1C=CC(=C2C(=O)c3ccccc3C2=O)C=C1 | 0.0597 | i | -0.432 | -5.69* | 85.8* | 1.29
O=C(C1=C[C@H](C2CCCCC2)C[C@H](OCCCCO)O1)N1CCN(Cc2ccc3c(c2)OCO3)CC1 | / | / | / | / | / | 2.23*
Cn1ncc([N+](=O)[O-])c1CC(=O)O | / | i | / | / | / | /
COc1ccc(-c2[nH]c(-c3ccc(C(=O)O)cc3)nc2-c2ccccc2)cc1 | / | / | / | / | / | -2.36*
CCOc1ccccc1NC(=O)c1ccc(NC(=O)c2ccco2)cc1 | / | / | / | / | / | 3.94*
SMILES | M1 antag | BAP1 block | M1 ag | D1 allo mod | HEK293 NFkB inh | hDAT+cocaine
CCOC(=O)C1CCN(c2ncnc3c2oc2ccccc23)CC1 | 0.0962 | i | 2.67 | -0.0361 | -1.7 | 0.813
O=C(COc1ccc([N+](=O)[O-])cc1)OC1CCS(=O)(=O)C1 (stereo not given) | / | i | / | / | / | /
COC(=O)Cn1cnc(=O)c(C#N)c1/C=C/N(C)C | 0.437 | i | -0.093 | -4.72* | 0.2 | -0.417
COCCCNc1nc2c(c(=O)n(C)c(=O)n2C)n1Cc1ccccc1Cl | / | i | / | / | / | /
COC(=O)C1=CNC=C(C(=O)OC)C1c1ccc(C)cc1 | / | i | / | / | / | /
COc1ccccc1-c1csc(NC(=O)c2cccs2)n1 | / | i | / | / | / | /
Cc1cc(C)cc(Nc2ncc3c(n2)CCCC3=O)c1 | 0.363 | i | -0.143 | -5.01* | -33.1 | -0.518
CCC(C(=O)NC1CCCC1)N(Cc1ccc2c(c1)OCO2)C(=O)c1snc(C(N)=O)c1N (stereo not given) | 1.07 | i | 1.51 | -0.874 | -2.3 | 0.0525
